Assay [1] deals with Staphylococcus sp. Description: In vitro antimicrobial activity against CNS GC 4547. Type of assay: functional. The gist of the method:
(§1)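 Broth microdilution per NCCLS guidance. Serial dilutions of each agent in microtiter plates are inoculated with each organism to 10⁵ CFU/mL and incubated 18–22 h at 35 C in ambient air. MIC is the lowest concentration giving complete growth inhibition, judged by the unaided eye.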

Assay [2] concerns Staphylococcus aureus. Briefly: In vitro antimicrobial activity against Staphylococcu aureus GC 1131. Format: functional. The gist of the method:
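Broth dilution per NCCLS recommendations. Serial dilutions in microtiter plates inoculated to 10⁵ CFU/mL, then incubated 18–22 h at 35 C in ambient air. MIC taken as the lowest concentration giving complete growth inhibition by unaided eye.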

The subject of assay [3] is Escherichia coli. Briefly: In vitro antimicrobial activity against Escherichia coli GC 3226. Type of assay: functional. The gist of the method: as §1
Assay [4] concerns Escherichia coli. Description: In vitro antimicrobial activity against Escherichia coli GC 4560. Type of assay: functional. The gist of the method:
as §1

In assay [5] the test system is Bacteria. Briefly: In vitro antimicrobial activity against gram-negative organisms (10). Format: functional. The gist of the method:
as §1

In assay [6] the test system is Candida albicans. Briefly: In vitro antimicrobial activity against Candida albicans GC 3066. Type of assay: functional. The gist of the method:
as §1

In assay [7] the test system is Pseudomonas aeruginosa. Briefly: In vitro antimicrobial activity against Pseudomonas aeruginosa GC 4532. Format: functional. The gist of the method:
as §1

Assay [8] deals with Staphylococcus sp. Briefly: In vitro antimicrobial activity against CNS GC 4538. Type of assay: functional. The gist of the method: as §1
The subject of assay [9] is Staphylococcus aureus. Description: In vitro antimicrobial activity against Staphylococcu aureus GC 2216. Format: functional. The gist of the method:
as §1

Assay [10] concerns Klebsiella pneumoniae. Briefly: In vitro antimicrobial activity against Klebsiella pneumoniae GC 4534. Format: functional. The gist of the method: as §1
Assay [11] relates to Enterobacter cloacae. Briefly: In vitro antimicrobial activity against Enterobacter cloacae GC 3783. Format: functional. The gist of the method: as §1
Assay [12] concerns Staphylococcus sp. Description: In vitro antimicrobial activity against Staphylococci. Format: functional, staphyl ococcus species. The gist of the method:
as §1

Assay [13] can be described thus: The inhibitory activity of compound against MraY or MurG at 50 ug/mL; Inhibit.
Assay [14] is described as follows: The inhibitory activity of compound against MraY or MurG at 12.5 ug/mL; No Inhibition.
For assay [15], the system named is Enterococcus faecalis. Briefly: In vitro antimicrobial activity against Enterococcus faecalis GC 2242. Type of assay: functional. The gist of the method: as §1
Assay [16] has as its system Escherichia coli. Briefly: In vitro antimicrobial activity against Escherichia coli GC 2214. Format: functional. The gist of the method:
as §1

Assay [17] has as its system Morganella morganii. Briefly: In vitro antimicrobial activity against Morganella morganii GC 4531. Type of assay: functional. The gist of the method:
as §1

Assay [18] deals with Enterococcus faecalis. Description: In vitro antimicrobial activity against Enterococcus faecalis GC 4555. Format: functional. The gist of the method: as §1
A short description of assay [19]: The inhibitory activity of compound against MraY or MurG at 25 ug/mL; No Inhibition.
The test system of assay [20] is Staphylococcus aureus. Description: In vitro antimicrobial activity against Staphylococcu aureus GC 4536. Type of assay: functional. The gist of the method: as §1
Assay [21] relates to Enterococcus faecalis. Briefly: In vitro antimicrobial activity against Enterococcus faecalis GC 842. Type of assay: functional. The gist of the method: as §1
Assay [22] relates to Enterococcus sp. Description: In vitro antimicrobial activity against Enterococci. Format: functional. The gist of the method: as §1
Assay [23] can be described thus: The inhibitory activity of compound against MraY or MurG at 100 ug/mL;Inhibit.
Assay [24] deals with Serratia marcescens. Description: In vitro antimicrobial activity against Serratia marcescens GC 4077. Type of assay: functional. The gist of the method:
as §1

Assay [25] can be described thus: The inhibitory activity of compound against MraY or MurG at 6.25 ug/mL; No Inhibition.
Assay [26] relates to Pseudomonas aeruginosa. Description: In vitro antimicrobial activity against Pseudomonas aeruginosa GC 2214. Type of assay: functional. The gist of the method: as §1
Assay [27] deals with Escherichia coli. Description: In vitro antimicrobial activity against Escherichia coli GC 4559. Type of assay: functional. The gist of the method:
as §1

Assay [28] is described as follows: The inhibitory activity of compound against MraY or MurG at 100 ug/mL; Inhibit.
Assay [29] is described as follows: The inhibitory activity of compound against MraY or MurG at 25 ug/mL; Inhibit.
A short description of assay [30]: The inhibitory activity of compound against MraY or MurG at 12.5 ug/mL; Inhibit.
Where [31] appears, read: Staphylococcus sp., read-out: MIC.

Data on three molecules can be found in ChEMBL document CHEMBL1145867, “Muraymycins, novel peptidoglycan biosynthesis inhibitors: synthesis and SAR of their analogues” (2003).

≈ marks a conversion by molar mass, not a printed value. Calls of active or inactive are those of the source. The rule behind the calls is not given here. Where only a bound is given, the exact number is not on record here.

For the molecule `COc1ccc(Cn2c(=O)ccn([C@@H]3OC([C@H](O)[C@H](NCCCNC(=O)[C@H](N)C(O)C(C)C)C(=O)OC(C)(C)C)[C@@H](O[Si](C)(C)C(C)(C)C)[C@H]3O[Si](C)(C)C(C)(C)C)c2=O)cc1` (some centres undefined), the MIC in assay [1] is 16 µg/mL (≈ 17.6 µM); in assay [2], 4 µg/mL (≈ 4.4 µM); in assay [3], above 128 µg/mL; in assay [4] it was above 128 µg/mL; in assay [5] it was above 128 µg/mL; in assay [6], above 128 µg/mL. Moreover, the MIC is above 128 µg/mL in assay [7]; 4 µg/mL (≈ 4.4 µM) in assay [8]; 4 µg/mL (≈ 4.4 µM) in assay [8] (setting [31]); 4 µg/mL (≈ 4.4 µM) in assay [9]; above 128 µg/mL in assay [10]; above 128 µg/mL in assay [11]. The MIC in assay [12] was 4 µg/mL (≈ 4.4 µM); in [15], 4 µg/mL (≈ 4.4 µM); in [16], above 128 µg/mL; in assay [17], above 128 µg/mL; in assay [18] it was 4 µg/mL (≈ 4.4 µM); in [20], 16 µg/mL (≈ 17.6 µM). In addition, the MIC was 8 µg/mL (≈ 8.81 µM) in [21]; 128 µg/mL (≈ 141 µM) in assay [22]; above 128 µg/mL in [24]; above 128 µg/mL in assay [26]; above 128 µg/mL in [27]. Also, the Inhibitory activity entry in assay [13] and in [23] was “Inhibit” in each case. Besides, the Inhibitory activity result in assay [14], in [19] and in assay [25] was “inactive” each time.
As for `CC(C)C(O)[C@@H](N)C(=O)NCCCN[C@H](C(=O)OC(C)(C)C)[C@@H](O)C1O[C@@H](n2ccc(=O)[nH]c2=O)[C@H](O[Si](C)(C)C(C)(C)C)[C@@H]1O[Si](C)(C)C(C)(C)C` (some centres undefined), the MIC in assay [1] is 2 µg/mL (≈ 2.54 µM); in assay [2], 1 µg/mL (≈ 1.27 µM); in [3] it was above 128 µg/mL; in assay [4], 32 µg/mL (≈ 40.6 µM); in assay [5], above 128 µg/mL; in [6], 32 µg/mL (≈ 40.6 µM). Besides, the MIC in [7] was 128 µg/mL (≈ 162 µM); in assay [8], 2 µg/mL (≈ 2.54 µM); in assay [8] (setting [31]) it was 1 µg/mL (≈ 1.27 µM); in [9] it was 2 µg/mL (≈ 2.54 µM); in assay [10] it was 128 µg/mL (≈ 162 µM); in [11], 128 µg/mL (≈ 162 µM). For the same molecule, the MIC came out at 1 µg/mL (≈ 1.27 µM) in assay [12]; 2 µg/mL (≈ 2.54 µM) in assay [15]; 128 µg/mL (≈ 162 µM) in assay [16]; 128 µg/mL (≈ 162 µM) in assay [17]; 2 µg/mL (≈ 2.54 µM) in assay [18]; 1 µg/mL (≈ 1.27 µM) in assay [20]. The MIC is 2 µg/mL (≈ 2.54 µM) in assay [21]; 2 µg/mL (≈ 2.54 µM) in assay [22]; 128 µg/mL (≈ 162 µM) in [24]; above 128 µg/mL in [26]; above 128 µg/mL in [27]. Further, the Inhibitory activity entry in assay [28], in assay [29], in [13] and in assay [30] was “Inhibit” in each case. Also, in assay [25], the Inhibitory activity entry was “inactive”.
Take `COc1ccc(Cn2c(=O)ccn([C@@H]3OC([C@H](O)[C@H](NCCCNC(=O)[C@H](N)CC(C)C)C(=O)OC(C)(C)C)[C@@H](O[Si](C)(C)C(C)(C)C)[C@H]3O[Si](C)(C)C(C)(C)C)c2=O)cc1` (some centres undefined): the Inhibitory activity result in assay [29], in assay [13] and in assay [23] was “Inhibit” in each case. The values for the MIC in [5], in [12] and in assay [22] were above 128 µg/mL, 4 µg/mL (≈ 4.48 µM) and 4 µg/mL (≈ 4.48 µM), respectively. Further, the Inhibitory activity result in [14] and in assay [25] was “inactive” each time.

By MIC is commonly meant the lowest concentration that inhibits growth of the organism.
